Data published in publication PMC3856871 (MedChemComm, 2012).
Entries after “also recorded” stand apart in the source; their conditions may differ.

Legend:
[1] = system: MCF-7 breast carcinoma cell line; assay type: cell-based; settings: MCF-7 cells, 50 μM, 24 h
MCF-7 cells = assay: proliferative analysis / cell viability assay on MCF-7 cells; assay type: cell-based; settings: 30 μM, 0-72 h
[2] = system: p53 acetylation at lysine 382; assay: Western blot on MCF-7 cells, p53 acetylation at lysine 382; assay type: cell-based; settings: 24 h, 50 μM (Fig. 3)
acetyl-α-tubulin = assay: Western blot on MCF-7 cells, acetylation status of α-tubulin; assay type: cell-based; settings: 24 h; for acetyl-α-tubulin accumulation: 50 μM, comparison of SIRT inhibitors (Fig. 3)
Procedure, shortened: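 MCF-7 cells exposed 24 h to test compound at increasing concentrations […]. Acetylation of α-tubulin (SIRT2 biomarker) and of histone H3-K9 (SIRT1 biomarker) monitored in parallel.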

SIRT2 = target: T1, SIRT2 (Homo sapiens, UniProt Q8IXJ6); assay: in vitro enzymatic fluorimetric assay, SIRT2 inhibitory activity; assay type: biochemical; settings: for selectivity for SIRT2 over SIRT1: in vitro
T1 sequence (Q8IXJ6 1-389): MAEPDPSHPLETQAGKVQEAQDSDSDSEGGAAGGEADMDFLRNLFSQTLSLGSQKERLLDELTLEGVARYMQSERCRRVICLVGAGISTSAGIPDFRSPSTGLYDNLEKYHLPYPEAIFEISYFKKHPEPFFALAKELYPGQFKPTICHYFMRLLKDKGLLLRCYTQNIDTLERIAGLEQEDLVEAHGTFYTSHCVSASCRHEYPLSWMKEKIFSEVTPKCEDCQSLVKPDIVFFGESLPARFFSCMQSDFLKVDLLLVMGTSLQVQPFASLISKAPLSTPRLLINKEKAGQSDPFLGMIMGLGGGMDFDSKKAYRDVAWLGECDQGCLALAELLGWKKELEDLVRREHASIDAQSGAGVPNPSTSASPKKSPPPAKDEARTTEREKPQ

H3-K9 acetylation = assay: Western blot on MCF-7 cells, acetylation status of H3-K9; assay type: cell-based; settings: 24 h, concentrations up to 50 μM
[3] = system: pRb phosphorylation at Ser807/Ser811; assay: Western blot on MCF-7 cells, pRb phosphorylation; assay type: cell-based; settings: 24 h, 50 μM

| SMILES | cell cycle phase in which cells accumulate [1] | p53 acetylation at lysine 382 [2] | acetyl-α-tubulin accumulation (acetyl-α-tubulin) | further results |
| --- | --- | --- | --- | --- |
| NC(=O)C1CCCc2c1[nH]c1ccc(Cl)cc21 (stereo not drawn) [EX-527] | accumulate predominantly in G1 |  |  | reduction of cell proliferation relative to DMSO vehicle control (MCF-7 cells): approximately 50% |
| CC(C(=O)Nc1cccc(/N=C/c2c(O)ccc3ccccc23)c1)c1ccccc1 (stereo not drawn) [Salermide] | increase in cells primarily in G2/M phase | moderately induce p53 acetylation at lysine 382 | slight increase in acetyl-α-tubulin | antiproliferative effect (MCF-7 cells): abolished cell proliferation completely |
| CC(NC(=O)c1ccccc1/N=C/c1c(O)ccc2ccccc12)c1ccccc1 (stereo not drawn) [Sirtinol] | accumulate predominantly in G1 | moderately induce p53 acetylation at lysine 382 | no significant effect |  |
| CN1c2ccc(C(N)=O)cc2CCc2cc([N+](=O)[O-])ccc21 [Compound 29] |  |  |  | loss of SIRT2 potency relative to compound 8 (SIRT2; N-methyl derivative vs 8): 4 fold |
| O=C(Nc1cccc(Br)c1)c1cccc(S(=O)(=O)N2CCCCCC2)c1 [AK-7] | increase in cells primarily in G2/M phase | moderately induce p53 acetylation at lysine 382 | no significant effect |  |
| NC(=O)c1ccc2c(c1)CCc1cc([N+](=O)[O-])ccc1N2 [Compound 8] | high number of cells to accumulate at G2/M phase |  | substantial accumulation of acetyl-α-tubulin | acetylation levels of H3-K9 (H3-K9 acetylation): without increasing the acetylation levels of H3-K9; pRb phosphorylation at Ser807/Ser811 [3]: impede pRb phosphorylation at Ser807/Ser811; selectivity for SIRT2 over SIRT1 (SIRT2): more than 30 fold; acetylation of α-tubulin (acetyl-α-tubulin; concentrations up to 50 μM): induce hyperacetylation of α-tubulin; antiproliferative effect (MCF-7 cells): antiproliferative activity; also recorded: abolished cell proliferation completely |
| CC(C)(C)NS(=O)(=O)c1ccc2c(c1)Nc1ccccc1CC2 [Compound 20] |  |  |  | selectivity for SIRT2 over SIRT1 (SIRT2): more than 30 fold |
